# Laboratory results as given in ChEMBL document CHEMBL1148762, “Lysosome and HER3 (ErbB3) selective anticancer agent kahalalide F: semisynthetic modifications and antifungal lead-exploration studies” (J Med Chem, 2007).
# Legend:
# [1] = system: Fusarium solani; experiment: Antimicrobial activity against Fusarium solani at 3 uM after 48 hrs by microtiter assay; assay type: functional
# Method in brief: (§1)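 96-well microdilution broth assay with conidia (3 × 10^5 conidia/mL, harvested from 7-day PDA cultures and filtered) against F. oxysporum, F. proliferatum and F. solani at 0.3, 3 and 30 µM. Plates were held at 24 ± 1 °C under a 12 h photoperiod. Growth was read at 620 nm at 24, 48 and 72 h and reported as percent inhibition from mean absorbance with standard error.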
# [2] = system: Fusarium oxysporum; experiment: Antimicrobial activity against Fusarium oxysporum at 0.3 uM after 72 hrs by microtiter assay; assay type: functional; method in brief: as §1
# [3] = system: Candida albicans; experiment: Antimicrobial activity against Candida albicans ATCC 90028; assay type: functional, organism-based
# [4] = system: Fusarium proliferatum; experiment: Antimicrobial activity against Fusarium proliferatum at 3 uM after 72 hrs by microtiter assay; assay type: functional; method in brief: as §1
# [5] = system: Fusarium oxysporum; experiment: Antimicrobial activity against Fusarium oxysporum at 30 uM after 48 hrs by microtiter assay; assay type: functional; method in brief: as §1
# [6] = system: Fusarium oxysporum; experiment: Antimicrobial activity against Fusarium oxysporum at 3 uM after 48 hrs by microtiter assay; assay type: functional; method in brief: as §1
# [7] = system: Fusarium proliferatum; experiment: Antimicrobial activity against Fusarium proliferatum at 30 uM after 72 hrs by microtiter assay; assay type: functional; method in brief: as §1
# [8] = system: Fusarium solani; experiment: Antimicrobial activity against Fusarium solani at 30 uM after 48 hrs by microtiter assay; assay type: functional; method in brief: as §1
# [9] = system: Aspergillus fumigatus; experiment: Antimicrobial activity against Aspergillus fumigatus ATCC 90906; assay type: functional, organism-based
# [10] = system: Mycobacterium intracellulare; experiment: Antimicrobial activity against Mycobacterium intracellular ATCC 23068; assay type: functional, organism-based
# [11] = system: Leishmania donovani; experiment: Antiparasitic activity against Leishmania donovani; assay type: functional, organism-based
# [12] = system: Fusarium oxysporum; experiment: Antimicrobial activity against Fusarium oxysporum at 0.3 uM after 48 hrs by microtiter assay; assay type: functional; method in brief: as §1
# [13] = system: Fusarium solani; experiment: Antimicrobial activity against Fusarium solani at 0.3 uM after 48 hrs by microtiter assay; assay type: functional; method in brief: as §1
# [14] = system: Fusarium oxysporum; experiment: Antimicrobial activity against Fusarium oxysporum at 30 uM after 72 hrs by microtiter assay; assay type: functional; method in brief: as §1
# [15] = system: Fusarium solani; experiment: Antimicrobial activity against Fusarium solani at 0.3 uM after 72 hrs by microtiter assay; assay type: functional; method in brief: as §1
# [16] = system: Fusarium solani; experiment: Antimicrobial activity against Fusarium solani at 30 uM after 72 hrs by microtiter assay; assay type: functional; method in brief: as §1
# [17] = system: Fusarium proliferatum; experiment: Antimicrobial activity against Fusarium proliferatum at 0.3 uM after 48 hrs by microtiter assay; assay type: functional; method in brief: as §1
# [18] = system: Fusarium solani; experiment: Antimicrobial activity against Fusarium solani at 3 uM after 72 hrs by microtiter assay; assay type: functional; method in brief: as §1
# [19] = system: Fusarium proliferatum; experiment: Antimicrobial activity against Fusarium proliferatum at 30 uM after 48 hrs by microtiter assay; assay type: functional; method in brief: as §1
# [20] = system: Fusarium oxysporum; experiment: Antimicrobial activity against Fusarium oxysporum at 3 uM after 72 hrs by microtiter assay; assay type: functional; method in brief: as §1
# [21] = system: Cryptococcus neoformans; experiment: Antimicrobial activity against Cryptococcus neoformans ATCC 90113; assay type: functional, organism-based
# [22] = system: Mycobacterium tuberculosis; experiment: Antibacterial activity against Mycobacterium tuberculosis H37Rv at 16 ug/mL by micro plate alamar blue assay; assay type: functional
# Method in brief: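 M. tuberculosis H37Rv ATCC 27294 grown in BACTEC 12B medium; microplate Alamar blue assay (MABA). Primary screen at a single concentration of 16 µg/mL, read as percent inhibition.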
# [23] = system: Fusarium proliferatum; experiment: Antimicrobial activity against Fusarium proliferatum at 0.3 uM after 72 hrs by microtiter assay; assay type: functional; method in brief: as §1
# [24] = system: Mycobacterium tuberculosis; experiment: Antibacterial activity against Mycobacterium tuberculosis H37Rv by micro plate alamar blue assay; assay type: functional
# [25] = system: Fusarium proliferatum; experiment: Antimicrobial activity against Fusarium proliferatum at 3 uM after 48 hrs by microtiter assay; assay type: functional; method in brief: as §1
# [26] = system: SK-OV-3; experiment: Cytotoxicity against human SK-OV3 cells; assay type: functional
# Method in brief: (§2)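 NCI Developmental Therapeutics Program cell panel. GI50 is the concentration that reduces growth of treated cells to half that of untreated controls. TGI is the concentration that completely halts growth.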
# [27] = system: SNB-75; experiment: Cytotoxicity against human SNB75 cells; assay type: functional; method in brief: as §2
# [28] = system: T47D; experiment: Cytotoxicity against human T47D cells; assay type: functional; method in brief: as §2
# [29] = system: PC-3; experiment: Cytotoxicity against human PC3 cells; assay type: functional; method in brief: as §2
# [30] = system: RPMI-8226; experiment: Cytotoxicity against human RPMI8226 cells; assay type: functional; method in brief: as §2
# [31] = system: COLO 205; experiment: Cytotoxicity against human COLO205 cells; assay type: functional; method in brief: as §2
# [32] = system: NCI-H322M; experiment: Cytotoxicity against human NCI-H322M cells; assay type: functional; method in brief: as §2
# [33] = system: KM12; experiment: Cytotoxicity against human KM12 cells; assay type: functional; method in brief: as §2
# [34] = system: DU-145; experiment: Cytotoxicity against human DU145 cells; assay type: functional; method in brief: as §2
# [35] = system: A549; experiment: Cytotoxicity against human A549 cells; assay type: functional; method in brief: as §2
# [36] = system: HT-29; experiment: Cytotoxicity against human HT29 cells; assay type: functional; method in brief: as §2
# [37] = system: HCT-15; experiment: Cytotoxicity against human HCT15 cells; assay type: functional; method in brief: as §2
# [38] = system: HCC 2998; experiment: Cytotoxicity against human HCC2998 cells; assay type: functional; method in brief: as §2
# [39] = system: ACHN; experiment: Cytotoxicity against human ACHN cells; assay type: functional; method in brief: as §2
# [40] = system: Hs-578T; experiment: Cytotoxicity against human HS578T cells; assay type: functional; method in brief: as §2
smiles,measurement,setting,value
C/C=C1\NC(=O)[C@H](Cc2ccccc2)NC(=O)[C@@H](C(C)C)NC(=O)[C@@H]([C@@H](C)CC)NC(=O)[C@H](NC(=O)[C@H](NC(=O)[C@H](CCCNCCCCCC)NC(=O)[C@H]2CCCN2C(=O)[C@H](NC(=O)[C@@H](NC(=O)[C@@H](NC(=O)[C@H](NC(=O)CCCC(C)C)C(C)C)[C@@H](C)O)C(C)C)C(C)C)[C@@H](C)CC)[C@@H](C)OC(=O)[C@H](C(C)C)NC1=O,inhibition at 3 µM,[1],0%
same,inhibition at 0.3 µM,[2],0%
same,MFC,[3],20 µM
same,MIC,[3],20 µM
same,inhibition at 3 µM,[4],0%
same,inhibition at 30 µM,[5],93.6%
same,inhibition at 3 µM,[6],0%
same,inhibition at 30 µM,[7],92.8%
same,inhibition at 30 µM,[8],94.3%
same,MFC,[9],20 µM
same,MIC,[9],10 µM
same,MBC,[10],> 20 µM
same,MIC,[10],> 20 µM
same,IC90,[11],34 µg/mL
same,inhibition at 0.3 µM,[12],0%
same,inhibition at 0.3 µM,[13],0%
same,inhibition at 30 µM,[14],89%
same,inhibition at 0.3 µM,[15],0%
same,inhibition at 30 µM,[16],94.7%
same,inhibition at 0.3 µM,[17],0%
same,inhibition at 3 µM,[18],0%
same,inhibition at 30 µM,[19],95.3%
same,inhibition at 3 µM,[20],0%
same,MFC,[21],10 µM
same,MIC,[21],5 µM
same,inhibition at 16 µg/mL,[22],88%
same,inhibition at 0.3 µM,[23],0%
same,MIC,[24],> 16 µg/mL
same,inhibition at 3 µM,[25],0%
C/C=C1\NC(=O)[C@H](Cc2ccccc2)NC(=O)[C@@H](C(C)C)NC(=O)[C@@H]([C@@H](C)CC)NC(=O)[C@H](NC(=O)[C@H](NC(=O)[C@H](CCCNCc2ccc(F)cc2)NC(=O)[C@H]2CCCN2C(=O)[C@H](NC(=O)[C@@H](NC(=O)[C@@H](NC(=O)[C@H](NC(=O)CCCC(C)C)C(C)C)[C@@H](C)O)C(C)C)C(C)C)[C@@H](C)CC)[C@@H](C)OC(=O)[C@H](C(C)C)NC1=O,inhibition at 3 µM,[1],16.5%
same,inhibition at 0.3 µM,[2],0%
same,GI50,[26],0.183 µM
same,TGI,[26],0.387 µM
same,GI50,[27],0.265 µM
same,TGI,[27],0.655 µM
same,MFC,[3],> 20 µM
same,MIC,[3],> 20 µM
same,GI50,[28],0.161 µM
same,TGI,[28],0.333 µM
same,inhibition at 3 µM,[4],0%
same,inhibition at 30 µM,[5],96.6%
same,inhibition at 3 µM,[6],0%
same,GI50,[29],0.142 µM
same,TGI,[29],0.287 µM
same,GI50,[30],0.475 µM
same,TGI,[30],1.78 µM
same,inhibition at 30 µM,[7],96.1%
same,GI50,[31],0.156 µM
same,TGI,[31],0.315 µM
same,GI50,[32],0.203 µM
same,TGI,[32],0.429 µM
same,inhibition at 30 µM,[8],97.3%
same,MFC,[9],> 20 µM
same,MIC,[9],> 20 µM
same,MBC,[10],> 20 µM
same,MIC,[10],> 20 µM
same,inhibition at 0.3 µM,[12],0%
same,GI50,[33],0.179 µM
same,TGI,[33],0.379 µM
same,inhibition at 0.3 µM,[13],0%
same,inhibition at 30 µM,[14],94.3%
same,inhibition at 0.3 µM,[15],0%
same,inhibition at 30 µM,[16],97.3%
same,GI50,[34],0.112 µM
same,TGI,[34],0.23 µM
same,inhibition at 0.3 µM,[17],0%
same,inhibition at 3 µM,[18],0%
same,inhibition at 30 µM,[19],97.5%
same,GI50,[35],0.161 µM
same,TGI,[35],0.34 µM
same,inhibition at 3 µM,[20],0%
same,MFC,[21],10 µM
same,MIC,[21],10 µM
same,inhibition at 16 µg/mL,[22],77%
same,GI50,[36],0.151 µM
same,TGI,[36],0.288 µM
same,inhibition at 0.3 µM,[23],0%
same,GI50,[37],0.151 µM
same,TGI,[37],0.289 µM
same,GI50,[38],0.201 µM
same,TGI,[38],0.517 µM
same,GI50,[39],1.08 µM
same,TGI,[39],2.06 µM
same,inhibition at 3 µM,[25],0%
same,GI50,[40],0.212 µM
same,TGI,[40],0.695 µM
